Measurements taken from ChEMBL document CHEMBL1137147, “Low molecular weight thrombin inhibitors with excellent potency, metabolic stability, and oral bioavailability” (Bioorg Med Chem Lett, 2004).
pKi: −log10 of the molar value.

Tests used:
Rattus norvegicus [1] = assay: Effect (10 ug/kg/min) on FeCl3 induced clot formation on carotid artery, expressed as no. of vessel occlusions out of 5 rats; type: functional
Method in brief: (§1)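 Anesthetized rats given test compound by intravenous infusion at 10 µg/kg/min for 180 min. Topical FeCl3 applied to the carotid artery at 120 min post dose, then carotid blood flow monitored for 60 min. Result is the number of animals with occluded vessels (n = 5 or 6).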

Prothrombin = Prothrombin (Homo sapiens, UniProt P00734); assay: Inhibition constant against human Thrombin
[2] = Area under the curve in dog when administered 1 mg/kg perorally; type: ADME, organism-based, Canis lupus familiaris; set-up: dose 1 mg/kg, route oral; details: in vivo, po
Method in brief: (§2)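 Amorphous TFA salts given orally at 1 mg/kg in 1% methocel to beagle dogs (n = 2). Blood sampled over 8 h post dose plus a final 24 h sample. Drug isolated from plasma by solid-phase extraction and quantified by LC–MS/MS against a standard curve. AUC and t1/2 derived from the concentration–time curve.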

Rattus norvegicus [3] = assay: Percent free rat plasma protein binding after administration of the compound; type: functional
[4] = Percent free human plasma protein binding after administration of the compound; type: functional
[5] = Plasma half life in dog when administered 1 mg/kg perorally; type: ADME, organism-based, Canis lupus familiaris; set-up: dose 1 mg/kg, route oral; details: po; method in brief: as §2
Rattus norvegicus [6] = assay: Effect (10 ug/kg/min) on FeCl3 induced clot formation on carotid artery, expressed as no. of vessel occlusions out of 6 rats; type: functional; method in brief: as §1

| SMILES | Activity (Rattus norvegicus [1]) | pKi (Prothrombin) | AUC [2] [µM·h] | Activity (Rattus norvegicus [3]) [%] | Activity [4] [%] | half-life [5] [h] | Activity (Rattus norvegicus [6]) |
| --- | --- | --- | --- | --- | --- | --- | --- |
| NCc1ccc(Cl)cc1CNC(=O)[C@@H]1CCCN1C(=O)CO | 4 | 9.30 | 30 | 9 | 1 | 13 | – |
| CC(C)(C1CC1)[C@@H](O)C(=O)N1CC[C@H]1C(=O)NCc1cc(Cl)ccc1CN | 0 | 8.43 | 11 | 17 | 11 | 4.7 | – |
| C[C@](O)(C(=O)N1CCC[C@H]1C(=O)NCc1cc(Cl)ccc1CN)c1ccccc1 | – | 8.33 | 21 | – | – | 3.1 | – |
| NCc1ccc(Cl)cc1CNC(=O)[C@@H]1CCCN1C(=O)[C@@H](O)c1ccccc1 | – | 7.10 | – | – | – | – | – |
| CC(C)(C)[C@@H](O)C(=O)N1CCC[C@H]1C(=O)NCc1cc(Cl)ccc1CN | – | 8.68 | 10 | 54 | 24 | 5.4 | 0 |
| NCc1ccc(Cl)cc1CNC(=O)[C@@H]1CCCN1C(=O)[C@H](O)c1ccccc1 | – | 9.05 | 1.4 | – | – | 2 | – |
| CC(C)[C@@H](O)C(=O)N1CCC[C@H]1C(=O)NCc1cc(Cl)ccc1CN | – | 8.25 | 4.9 | 60 | 63 | 4.2 | 2 |
| CC(C)(C)[C@@H](O)C(=O)N1CC[C@H]1C(=O)NCc1cc(Cl)ccc1CN | 0 | 8.30 | 3.5 | 26 | 21 | 3.4 | – |
| NCc1ccc(Cl)cc1CNC(=O)[C@@H]1CCCN1C(=O)[C@H](O)C1CCCCC1 | – | 9.57 | 1.7 | 36 | 4 | 2 | 0 |
| C[C@@](O)(C(=O)N1CCC[C@H]1C(=O)NCc1cc(Cl)ccc1CN)c1ccccc1 | – | 8.57 | 14 | 24 | 15 | 3.4 | 1 |
